Test results taken from ChEMBL document CHEMBL1145518, “Potent immune-modulating and anticancer effects of NKT cell stimulatory glycolipids” (2007).
Calls of active or inactive are those of the source. The calls are words filed in the database; no cut-off is given here.

Assays:
[1] = Induction of IL2 secretion in human CD161+ CD3+ NKT cells at 10 ug/ml after 18 hrs relative to basal level; assay type: functional
Method in brief: (§1)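 Human Vα24i NKT cell lines were expanded for 10 days on irradiated (3,000 rad) autologous immature DCs with 10 units/ml IL-2. The cells (1 × 10^5) were cocultured with 5 × 10^4 irradiated immature CD14+ DCs plus glycolipid at 10 μg/ml. Supernatants were collected at 18 h and read on a 22-plex Luminex bead panel. Triplicates, mean ± SD.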

[2] = Induction of GM-CSF secretion in human CD161+ CD3+ NKT cells at 10 ug/ml after 18 hrs relative to basal level; assay type: functional; method in brief: as §1
[3] = Induction of IFN-gamma secretion in human CD161+ CD3+ NKT cells at 10 ug/ml after 18 hrs relative to basal level; assay type: functional; method in brief: as §1
[4] = Induction of TNFalpha secretion in human CD161+ CD3+ NKT cells at 10 ug/ml after 18 hrs relative to basal level; assay type: functional; method in brief: as §1
[5] = tested on: Mus musculus; assay: Induction of IL2 secretion in BALB/c mouse serum at 2 ug, iv after 2 hrs relative to control; assay type: functional
Method in brief: (§2)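 BALB/c mice received an i.v. injection of 100 μl of glycolipid diluted to 20 μg/ml in saline from DMSO stock, with 1% DMSO as vehicle. Serum cytokines/chemokines were measured at 2 and 18 h after injection.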

[6] = Induction of IL15 secretion in human CD161+ CD3+ NKT cells at 10 ug/ml after 18 hrs relative to basal level; assay type: functional; method in brief: as §1
[7] = Induction of IL8 secretion in human CD161+ CD3+ NKT cells at 10 ug/ml after 18 hrs relative to basal level; assay type: functional; method in brief: as §1
[8] = tested on: TC1; assay: Antitumor activity in TC1 cells xenografted C57BL/6 mouse assessed as suppression of tumor growth at 2 ug, iv; assay type: functional, cell-based
Method in brief: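 C57BL/6 mice (n = 5/group) were inoculated i.v. with TC-1 lung cancer cells. They were then treated i.v. with 2 μg glycolipid per mouse, or 100 μl of 1% DMSO, twice weekly for 4 weeks. Kaplan–Meier survival and body weight were followed, with tumor-free mice as an additional control.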

[9] = tested on: Mus musculus; assay: Induction of IL3 secretion in BALB/c mouse serum at 2 ug, iv after 2 hrs relative to control; assay type: functional; method in brief: as §2
[10] = Induction of IL12p70 secretion in human CD161+ CD3+ NKT cells at 10 ug/ml after 18 hrs relative to basal level; assay type: functional; method in brief: as §1
[11] = tested on: Mus musculus; assay: Induction of RANTES secretion in BALB/c mouse serum at 2 ug, iv after 2 hrs relative to control; assay type: functional; method in brief: as §2
[12] = tested on: Mus musculus; assay: Induction of IL12p40 secretion in BALB/c mouse serum at 2 ug, iv after 18 hrs relative to control; assay type: functional; method in brief: as §2
[13] = Induction of MCP1 secretion in human CD161+ CD3+ NKT cells at 10 ug/ml after 18 hrs relative to basal level; assay type: functional; method in brief: as §1
[14] = tested on: Mus musculus; assay: Induction of MCP1 secretion in BALB/c mouse serum at 2 ug, iv after 2 hrs relative to control; assay type: functional; method in brief: as §2
[15] = tested on: 4T1; assay: Antitumor activity in mouse 4T1 cells xenografted BALB/c mouse assessed as suppression of tumor growth at 2 ug, iv; assay type: functional, cell-based
Method in brief: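 BALB/c mice (n = 6) were inoculated s.c. with 4T1 breast cancer cells. From day 3 they were treated i.v. with glycolipid or vehicle twice weekly for 4 weeks. Tumor volume was recorded every 3 days for 1 month, and survival was monitored up to 54 days.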

[16] = tested on: Mus musculus; assay: Induction of IL1-beta secretion in BALB/c mouse serum at 2 ug, iv after 18 hrs relative to control; assay type: functional; method in brief: as §2
[17] = tested on: Mus musculus; assay: Induction of IL12p70 secretion in BALB/c mouse serum at 2 ug, iv after 18 hrs relative to control; assay type: functional; method in brief: as §2
[18] = Induction of MIPalpha secretion in human CD161+ CD3+ NKT cells at 10 ug/ml after 18 hrs relative to basal level; assay type: functional; method in brief: as §1
[19] = Induction of IL6 secretion in human CD161+ CD3+ NKT cells at 10 ug/ml after 18 hrs relative to basal level; assay type: functional; method in brief: as §1
[20] = tested on: Mus musculus; assay: Induction of IFN-gamma secretion in BALB/c mouse serum at 2 ug, iv after 18 hrs relative to control; assay type: functional; method in brief: as §2
[21] = tested on: Mus musculus; assay: Induction of IL4 secretion in BALB/c mouse serum at 2 ug, iv after 2 hrs relative to control; assay type: functional; method in brief: as §2
[22] = tested on: Mus musculus; assay: Induction of KC secretion in BALB/c mouse serum at 2 ug, iv after 2 hrs relative to control; assay type: functional; method in brief: as §2
[23] = Induction of IL4 secretion in human CD161+ CD3+ NKT cells at 10 ug/ml after 18 hrs relative to basal level; assay type: functional; method in brief: as §1
[24] = tested on: Mus musculus; assay: Induction of IL6 secretion in BALB/c mouse serum at 2 ug, iv after 2 hrs relative to control; assay type: functional; method in brief: as §2
[25] = Induction of IL12p40 secretion in human CD161+ CD3+ NKT cells at 10 ug/ml after 18 hrs relative to basal level; assay type: functional; method in brief: as §1
[26] = tested on: Mus musculus; assay: Induction of MIPbeta secretion in BALB/c mouse serum at 2 ug, iv after 2 hrs relative to control; assay type: functional; method in brief: as §2
[27] = tested on: Mus musculus; assay: Induction of GM-CSF secretion in BALB/c mouse serum at 2 ug, iv after 2 hrs relative to control; assay type: functional; method in brief: as §2
[28] = tested on: Mus musculus; assay: Induction of IL10 secretion in BALB/c mouse serum at 2 ug, iv after 18 hrs relative to control; assay type: functional; method in brief: as §2
[29] = Induction of IL10 secretion in human CD161+ CD3+ NKT cells at 10 ug/ml after 18 hrs relative to basal level; assay type: functional; method in brief: as §1
[30] = tested on: Mus musculus; assay: Induction of IL13 secretion in BALB/c mouse serum at 2 ug, iv after 2 hrs relative to control; assay type: functional; method in brief: as §2
[31] = tested on: Mus musculus; assay: Induction of TNFalpha secretion in BALB/c mouse serum at 2 ug, iv after 18 hrs relative to control; assay type: functional; method in brief: as §2
[32] = Induction of RANTES secretion in human CD161+ CD3+ NKT cells at 10 ug/ml after 18 hrs relative to basal level; assay type: functional; method in brief: as §1
[33] = Induction of IL3 secretion in human CD161+ CD3+ NKT cells at 10 ug/ml after 18 hrs relative to basal level; assay type: functional; method in brief: as §1
[34] = Induction of IL13 secretion in human CD161+ CD3+ NKT cells at 10 ug/ml after 18 hrs relative to basal level; assay type: functional; method in brief: as §1
[35] = tested on: NKT; assay: Stimulation of cell expansion of human invariant CD161+/ Valpha24+/ CD56+/ CD3+ NKT cells by flow cytometry method; assay type: functional, cell-based
Method in brief: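 CD56+ NK/NKT mixtures (2 × 10^6) were isolated from human leukopaks with anti-CD56 microbeads. They were cocultured with 4 × 10^5 autologous immature CD14+ DCs pulsed with glycolipid at 3 μg/ml, or with 0.3% DMSO, on day 2 for 18 h. Suspension cells were then transferred and kept in 100 units/ml IL-2 with fresh medium every 3 days. On day 9, CD161+/Vα24TCR+ cells were gated by flow cytometry and total Vα24i NKT cells counted. Triplicates, mean ± SD.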

[36] = tested on: Mus musculus; assay: Increase in CD8/CD4 T cell ratio in BALB/c mouse at 2 ug, iv after 72 hrs by flow cytometry; assay type: functional, organism-based
[37] = tested on: Mus musculus; assay: Activation of B cells in BALB/c mouse at 2 ug, iv after 72 hrs by flow cytometry; assay type: functional, organism-based

Row | SMILES | Activity [1] | Activity [2] | Activity [3] | Activity [4] | Activity [5] | Activity [6] | Activity [7] | Activity [8] | Activity [9] | Activity [10] | Activity [11] | Activity [13] | Activity [18] | Activity [19] | Activity [23] | Activity [25] | Activity [29] | Activity [32] | Activity [33] | Activity [34] | also measured
1 | CCCCCCCCCCCCCCC[C@@H](O)[C@H](CO[C@H]1O[C@H](C(=O)O)[C@H](O)[C@H](O)[C@H]1O)NC(=O)CCCCCCCCCCCCC | 1.3 | 2.9 | 2.4 | 5.5 | 17.2 | 2 | 2.3 | Active | 2.8 | 1.7 | 0.9 | 1.7 | 3.5 | 2.3 | 2.9 | 1.9 | 1.7 | 2.4 | 1.7 | 2 | Activity [12]: 1.9; Activity [14]: 5.6; Activity [15]: Active; Activity [16]: 2; Activity [17]: 1.2; Activity [20]: 3.1; Activity [21]: 26.8; Activity [22]: 7.6; Activity [24]: 1.7; Activity [26]: 1.4; Activity [27]: 4.9; Activity [28]: 1.1; Activity [30]: 2.3; Activity [31]: 6
2 | CCCCCCCCCCCCCC[C@@H](O)[C@@H](O)[C@H](CO[C@H]1O[C@H](CO)[C@H](O)[C@H](O)[C@H]1O)NC(=O)CCCCCCCCCCCCC | 1.8 | 3 | 2.7 | 3 | 14 | 2.4 | 2.2 |  | 1.5 | 1.6 | 0.9 | 1.4 | 3.5 | 1.9 | 2.8 | 1.7 | 1.9 | 2 | 1.7 | 1.9 | Activity [35]: Active; Activity [12]: 0.9; Activity [14]: 2.6; Activity [16]: 2.4; Activity [17]: 3.5; Activity [36]: Active; Activity [20]: 43.8; Activity [21]: 26.2; Activity [22]: 3.9; Activity [24]: 1.5; Activity [26]: 1.5; Activity [27]: 1.6; Activity [28]: 5.4; Activity [37]: Active; Activity [30]: 0.9; Activity [31]: 2
3 | CCCCCCCCCCCCCCCCCCCCCCCCCC(=O)N[C@@H](CO[C@H]1O[C@H](C(=O)O)[C@H](O)[C@H](O)[C@H]1O)[C@H](O)[C@H](O)CCCCCCCCCCCCCC | 2.3 | 2 | 3.4 | 1.7 | 21.5 | 1.7 | 1.4 | Active | 10.4 | 2.7 | 2.8 | 1.2 | 3.3 | 1 | 1.5 | 1.8 | 0.7 | 1.6 | 1.3 | 1.1 | Activity [12]: 4.4; Activity [14]: 8; Activity [15]: Active; Activity [16]: 4.8; Activity [17]: 1.4; Activity [36]: Active; Activity [20]: 27.5; Activity [21]: 21.2; Activity [22]: 16.1; Activity [24]: 4.9; Activity [26]: 1.8; Activity [27]: 37.6; Activity [28]: 1.5; Activity [30]: 1.7; Activity [31]: 8.7
4 | CCCCCCCCCCCCCC[C@@H](O)[C@@H](O)[C@H](CO[C@H]1O[C@H](CO)[C@H](O)[C@H](O)[C@H]1O)NC(=O)CCCCCc1ccccc1 | 5.9 | 5.6 | 4.6 | 8.7 |  | 2.6 | 2.2 | Active |  | 3.3 |  | 1.3 | 3 | 2.7 | 3 | 2.4 | 2.4 | 1.8 | 4.1 | 2.6 | Activity [35]: Active; Activity [37]: Active
